In brackets after ≈: the same amount, converted by molar mass. Activity calls are given as the source filed them. The calls are words filed in the database; no cut-off is given here.
How the values were obtained:
Assay type in all cases: functional, cell-based
[1] = tested on: MCF7; test: Cytotoxicity against human MCF7 cells after 72 hrs by sulforhodamine B assay; conditions: for EC50: MCF7, 72 h
How it was run: (§1)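 SRB assay following NCI procedure; 72 h continuous exposure. Cells grown at 37 °C, 5% CO2, humidified, in RPMI-1640 with 25 mM HEPES, 2% (w/v) sodium bicarbonate, 10% (v/v) FBS, 100 µg/mL kanamycin. Compounds from DMSO stocks, final DMSO ≤1% (v/v). EC50 (µg/mL, 50% cell-number reduction) interpolated from dose-response; triplicate tests; doxorubicin positive control.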

[2] = tested on: A549; test: Cytotoxicity against human A549 cells after 72 hrs by sulforhodamine B assay; conditions: for EC50: A549, 72 h; how it was run: as §1
[3] = Cytotoxicity against human KB-VIN cells after 72 hrs by sulforhodamine B assay; conditions: KBVIN; how it was run: as §1
[4] = tested on: KB; test: Cytotoxicity against human KB cells after 72 hrs by sulforhodamine B assay; how it was run: as §1

Compound	Activity [1]	Activity [2]	EC50 [3] [µg/mL]	Activity [4]	EC50 [1] [µg/mL]	EC50 [4] [µg/mL]	EC50 [2] [µg/mL]
COc1ccc2cc(/C=C/C(=O)O)c3cc(OC)c(OC)cc3c2c1	inactive	inactive	14.7 (≈ 43.5 µM)	inactive			
COc1ccc2c(c1)c1cc(OC)c(OC)cc1c1cc[nH]c(=O)c21	inactive	inactive	7.39 (≈ 22 µM)	inactive			
COc1ccc2cc(/C=C/C(=O)N=[N+]=[N-])c3cc(OC)c(OC)cc3c2c1		inactive	9.36 (≈ 25.8 µM)		8.29 (≈ 22.8 µM)	13.5 (≈ 37.2 µM)	
COc1ccc2c3c(c4cc(OC)c(OC)cc4c2c1)C(=O)N1CCCC1C3 (stereo not given)			1.16 (≈ 3.07 µM)		2.14 (≈ 5.67 µM)	1.39 (≈ 3.68 µM)	1.15 (≈ 3.05 µM)
COc1ccc2c3c(c4cc(OC)c(OC)cc4c2c1)CC1CCCN1C3 (racemic) [(+/-)-ANTOFINE]			0.00083 (≈ 0.00228 µM)		0.0045 (≈ 0.0124 µM)	0.00043 (≈ 0.00118 µM)	0.00016 (≈ 0.00044 µM)
COc1ccc2c3c(c4cc(OC)c(OC)cc4c2c1)CN1CCCC1C3 (racemic) [(+/-)-DEOXYTYLOPHORININE]			0.016 (≈ 0.044 µM)		0.043 (≈ 0.118 µM)	0.023 (≈ 0.0633 µM)	0.011 (≈ 0.0303 µM)
COc1ccc2c(c1)c1cc(OC)c(OC)cc1c1cc3[n+](cc21)CCC3.[Br-] [DEHYDROANTOFINE BROMIDE]			5.14		1.29	5.37	0.49
COc1ccc2c(c1)c1cc(OC)c(OC)cc1c1cc3[n+](cc21)CCC3.[Cl-] [DEHYDROANTOFINE CHLORIDE]			0.33		1.72	0.93	0.73
COc1ccc2c(c1)c1cc(OC)c(OC)cc1c1c[n+]3c(cc21)CCC3.[Br-] [DEOXYPERGULARININE BROMIDE]			8.26		1.18	0.29	0.32
COc1ccc2c(c1)c1cc(OC)c(OC)cc1c1c[n+]3c(cc21)CCC3.[Cl-] [DEOXYPERGULARININE CHLORIDE]			5.66		1.49	0.95	1.06

From ChEMBL document CHEMBL1150332, “Total synthesis of phenanthroindolizidine alkaloids (+/-)-antofine, (+/-)-deoxypergularinine, and their dehydro congeners and evaluation of their cytotoxic activity” (Bioorg Med Chem, 2008)
